Results reported in ChEMBL document CHEMBL1126084, “2-Acetylpyridine thiocarbonohydrazones. Potent inactivators of herpes simplex virus ribonucleotide reductase” (J Med Chem, 1992).

Columns and labels:
[1] = target: T1, Ribonucleoside-diphosphate reductase RR1 (Homo sapiens) (UniProt P23921+Q7LG56+P31350); assay: Inhibitory index against human ribonucleotide reductase; type: protein-complex assay
Method in brief: (§1)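 Index per eq 1 combines kinact and percent inhibition of initial velocity from reductase reactions ±5 μM inhibitor (unless otherwise indicated). 0.99 is subtracted from the calculated ratio, so a non-inhibiting, non-inactivating compound scores zero. HSV-1 and human enzymes were assayed under their respective conditions.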

[2] = target: T1, Ribonucleoside-diphosphate reductase RR1 (Homo sapiens); assay: Apparent enzyme activity measured as the ratio of HSV-1 and human enzyme inhibition induces; type: functional; settings: Human alphaherpesvirus 1
Method in brief: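 Apparent selectivity is the ratio of HSV-1 to human inhibition indices, each from eq 1 at 5 μM inhibitor or at the indicated concentration for each enzyme.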

[3] = target: T1, Ribonucleoside-diphosphate reductase RR1 (Homo sapiens); assay: Inactivation of human ribonucleotide reductase at rate constant K inact; type: protein-complex assay
Method in brief: (§2)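 The ATP contributed about 3 μM iron, keeping inhibitors iron-complexed. Reactions ran ±5 μM inhibitor unless otherwise indicated. kinact (per hour, net over the control) and v0 came from iterative nonlinear least-squares fits of decelerating time courses.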

[4] = target: T1, Ribonucleoside-diphosphate reductase RR1 (Homo sapiens); assay: Inhibition of human ribonucleotide reductase; type: protein-complex assay; parameters: concentration or dose not given beside the values; settings: concentration not given here; method in brief: as §2
[5] = pKa value of the compound; type: physicochemical
Method in brief: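 Protonation and anion-generation pKa values were determined spectrophotometrically.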

[6] = tested on: Human alphaherpesvirus 1; assay: Inactivation of HSV-1 ribonucleotide reductase at rate constant K inact
Method in brief: (§3)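 Partially purified HSV-1 ribonucleotide reductase, assayed by reduction of purified [14C]CDP in 200 mM Hepes Na+ pH 7.7, 10 mM dithiothreitol, 2 μM CDP (500 Ci/mol, 3–4 × Km), with and without 5 μM inhibitor unless otherwise indicated. First-order kinact (per hour) and v0 of decelerating product time courses come from iterative nonlinear least squares. kinact is the net increase over the uninhibited control, and % inhibition refers to v0.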

[7] = tested on: Human alphaherpesvirus 1; assay: Inhibition of HSV-1 ribonucleotide reductase; parameters: concentration or dose not given beside the values; settings: concentration not given here; method in brief: as §3
[8] = tested on: Human alphaherpesvirus 1; assay: Inhibitory index against HSV-1 ribonucleotide reductase; method in brief: as §1
[9] = target: T1, Ribonucleoside-diphosphate reductase RR1 (Homo sapiens); assay: Inhibition of human ribonucleotide reductase by the compound (5 uM); type: protein-complex assay; method in brief: as §2
[10] = target: T1, Ribonucleoside-diphosphate reductase RR1 (Homo sapiens); assay: Inhibitory index against human ribonucleotide reductase calculated as, [1+k inact/f+0.01] where f = 1-% inhibition/100).; type: protein-complex assay; method in brief: as §1
[11] = tested on: Human alphaherpesvirus 1; assay: Inhibition of HSV-1 ribonucleotide reductase by the compound (5 uM); type: functional; method in brief: as §3
[12] = target: T1, Ribonucleoside-diphosphate reductase RR1 (Homo sapiens); assay: Inactivation of human ribonucleotide reductase by the compound (5 uM) at rate constant K inact.; type: protein-complex assay; method in brief: as §2
[13] = tested on: Human alphaherpesvirus 1; assay: Inhibitory index against HSV-1 ribonucleotide reductase calculated as, [1+k inact/f+0.01] where f = 1-% inhibition/100).; type: functional; method in brief: as §1
[14] = tested on: Human alphaherpesvirus 1; assay: Inactivation of HSV-1 ribonucleotide reductase by the compound (5 uM) at rate constant K inact.; type: functional; method in brief: as §3
[15] = Partition coefficient (logD5.2) (octanol/pH 5.2 acetate buffer); type: physicochemical

Row | SMILES | Inhibitory index [1] | Apparent selectivity (HSV-1/human inhibition index ratio) [2] | kinact [3] | inhibition [4] | pKa [5] | kinact [6] | inhibition [7] | Inhibitory index [8] | inhibition [9] | Inhibitory index [10] | kinact [12] | logD [15] | Inhibition [11] | Inhibitory index [13] | kinact [14]
1 | C/C(=N\N=C(/S)N/N=C(\S)Nc1cccc(Cl)c1Cl)c1ccccn1 | 0.42 | 160 | 0 h⁻¹ | 30% | 3.86 | 49 h⁻¹ | 29% | 68 |  |  |  |  |  |  | 
2 | C/C(=N\N=C(/S)N/N=C(\S)Nc1ccccc1Cl)c1ccccn1 | 1.3 | 21 | 0 h⁻¹ | 57% | 3.94 | 27 h⁻¹ | 0% | 27 |  |  |  | 2.67 |  |  | 
3 | COc1ccc(Cl)cc1/N=C(\S)N/N=C(\S)N/N=C(\C)c1ccccn1 |  | 66 |  |  |  |  |  |  | 9% | 1.2 | 1 h⁻¹ |  | 48% | 78 | 41 h⁻¹
4 | C/C(=N\N=C(/S)N/N=C(\S)NC12CC3CC(CC(C3)C1)C2)c1ccccn1 |  | 24 |  |  |  |  |  |  | 53% | 1.1 | 0 h⁻¹ |  | 47% | 27 | 14 h⁻¹
5 | CCOC(=O)NC(=S)N/N=C(\S)N/N=C(\C)c1ccccn1 |  | 1.8 |  |  |  |  |  |  | 40% | 3.9 | 2 h⁻¹ |  | 14% | 7 | 6 h⁻¹
6 | C/C(=N\N/C(S)=N/N=C(\S)N(C)C)c1ccccn1 | 4.4 | 3 | 4 h⁻¹ | 8% |  | 8 h⁻¹ | 39% | 14 |  |  |  | 1.25 |  |  | 
7 | C/C(=N\N=C(/S)N/N=C(\S)NCCCN1CCOCC1)c1ccccn1 |  | 24 |  |  |  |  |  |  | 23% | 0.29 | 0 h⁻¹ |  | 12% | 7 | 6.1 h⁻¹
8 | C/C(=N\N=C(/S)N/N=C(\S)Nc1ccccc1C)c1ccccn1 |  | 4.6 |  |  |  |  |  |  | 51% | 3 | 1 h⁻¹ |  | 27% | 14 | 10 h⁻¹
9 | C/C(=N\N=C(/S)N/N=C(\S)Nc1cccc(C(F)(F)F)c1)c1ccccn1 | 1.9 | 21 | 1 h⁻¹ | 31% | 3.89 | 34 h⁻¹ | 15% | 40 |  |  |  |  |  |  | 
10 | C/C(=N\N=C(/S)NNC(=S)NC(=O)c1ccccc1)c1ccccn1 |  | 4.5 |  |  |  |  |  |  | 54% | 5.4 | 2 h⁻¹ |  | 38% | 24 | 15 h⁻¹
11 | COc1cccc(N/C(S)=N/N=C(\S)N/N=C(\C)c2ccccn2)c1 | 1.7 | 1.3 | 7 h⁻¹ | 58% |  | 21 h⁻¹ | 6.7% | 22 |  |  |  |  |  |  | 
12 | C/C(=N\N=C(/S)N/N=C(\S)Nc1ccc(Cl)c([N+](=O)[O-])c1)c1ccccn1 | 0.24 | 200 | 0 h⁻¹ | 20% |  | 45 h⁻¹ | 7% | 48 |  |  |  |  |  |  | 
13 | S=C(N/N=C/c1ccccn1)NNC(=S)Nc1ccccc1Cl | 0.8 | 31 | 0 h⁻¹ | 45% |  | 12 h⁻¹ | 51% | 25 |  |  |  |  |  |  | 
14 | O=C(NNC(=S)N/N=C/c1ccccn1)Nc1ccccc1Cl | 1.9 | 14 | 0 h⁻¹ | 66% |  | 23 h⁻¹ | 14% | 27 |  |  |  |  |  |  | 
15 | C/C(=N\N=C(/S)N/N=C(\S)NCCN1CCOCC1)c1ccccn1 |  | 15 |  |  |  |  |  |  | 31% | 1 | 0.4 h⁻¹ |  | 24% | 15 | 11 h⁻¹

Further lines, with some results ahead:

Row | Inhibitory index [1] | Apparent selectivity (HSV-1/human inhibition index ratio) [2] | kinact [3] | inhibition [4] | pKa [5] | kinact [6] | inhibition [7] | Inhibitory index [8] | inhibition [9] | Inhibitory index [10] | kinact [12] | logD [15] | SMILES | Inhibition [11] | Inhibitory index [13] | kinact [14]
16 |  | 23 |  |  |  |  |  |  | 54% | 1.1 | 0 h⁻¹ |  | C/C(=N\N=C(/S)N/N=C(\S)Nc1cccc(C)c1)c1ccccn1 | 28% | 26 | 19 h⁻¹
17 | 0.23 | 350 | 0 h⁻¹ | 19% | 3.87 | 33 h⁻¹ | 59% | 80 |  |  |  |  | C/C(=N\N=C(/S)N/N=C(\S)Nc1ccc(C(F)(F)F)cc1)c1ccccn1 |  |  | 
18 | 3.3 | 10 | 3 h⁻¹ | 7% | 3.8 | 25 h⁻¹ | 27% | 34 |  |  |  |  | C/C(=N\N=C(/S)N/N=C(\S)Nc1cccc(I)c1)c1ccccn1 |  |  | 
19 |  | 3.8 |  |  |  |  |  |  | 83% | 4.6 | 0 h⁻¹ |  | C/C(=N\N=C(/S)N/N=C(\S)Nc1ccncc1)c1ccccn1 | 8% | 17 | 16 h⁻¹
20 |  | 15 |  |  |  |  |  |  | 43% | 0.73 | 0 h⁻¹ |  | C/C(=N\N=C(/S)N/N=C(\S)Nc1cccnc1)c1ccccn1 | 18% | 11 | 9 h⁻¹
21 | 4.2 | 9.1 | 1.3 h⁻¹ | 56% |  | 33 h⁻¹ | 14% | 38 |  |  |  |  | C/C(=N\N=C(/S)N/N=C(\S)Nc1ccc([N+](=O)[O-])cc1)c1ccccn1 |  |  | 
22 | 0.9 | 80 | 0 h⁻¹ | 48% |  | 36 h⁻¹ | 50% | 72 |  |  |  |  | C/C(=N\N=C(/S)N/N=C(\S)Nc1cccc(Cl)c1)c1ccccn1 |  |  | 
23 |  | 2.5 |  |  |  |  |  |  | 59% | 8.5 | 3 h⁻¹ |  | C/C(=N\N=C(/S)N/N=C(\S)Nc1ccccc1)c1ccccn1 | 7% | 21 | 20 h⁻¹
